{"data": "Measured values of several laboratories", "target": "Dual specificity mitogen-activated protein kinase kinase 2 (MAP2K2, Homo sapiens, UniProt P36507)", "note": "Protocols differ between the studies behind these lines."}
{"Compound": "O=c1[nH]c2ccccc2n1C1CCN(Cc2ccc(-c3[nH]c4cc5ncnc5cc4nc3-c3ccccc3)cc2)CC1", "assay": "cell-free assay", "setting": "0.5 µM", "measurement": "remaining signal", "value": "86.6%"}
{"Compound": "Cn1cc(-c2cc(F)cc(N3CCn4c(cc5c4CCCC5)C3=O)c2CO)cc(Nc2ccc(N3CCN(C4COC4)CC3)cn2)c1=O", "assay": "enzyme activity, inhibitor", "setting": "0.1 µM", "measurement": "inhibition", "value": "11%"}
{"Compound": "COc1ncccc1-c1cnn2ccc(N3CCN(C(=O)OC(C)C)CC3)nc12", "assay": "binding, competition with immobilised ligand", "setting": "1 µM", "measurement": "remaining binding", "value": "91%"}
{"Compound": "Nc1ncc(-c2nc(N3CCOCC3)nc(N3CCOCC3)n2)c(C(F)F)n1", "assay": "binding, competition with immobilised ligand", "setting": "10 µM", "measurement": "remaining binding", "value": "77%"}
{"Compound": "Cn1cc(-c2cccc(N3CCc4c(sc5c4CC(C)(C)C5)C3=O)c2CO)cc(Nc2ccncn2)c1=O", "assay": "enzyme activity, inhibitor", "setting": "1 µM", "measurement": "inhibition", "value": "5%"}
{"Compound": "N#CC1(c2ccccn2)CCN(Cc2cc(C(=O)O)c(=O)n3ccccc23)CC1", "assay": "cell-free assay, competition with immobilised ligand", "setting": "1 µM", "measurement": "remaining binding", "value": "100%"}
{"Compound": "Cc1nn(C)cc1-c1nc2c(N3CCN(Cc4ccc(Cl)cc4)CC3)c(Cl)cnc2[nH]1", "assay": "binding, competition with immobilised ligand", "setting": "1 µM", "measurement": "remaining binding", "value": "100%"}
{"Compound": "COc1cc(Nc2ncc(F)c(Nc3ccc4c(n3)NC(=O)C(C)(C)O4)n2)cc(OC)c1OC", "assay": "binding, competition with immobilised ligand", "setting": "10 µM", "measurement": "inhibition", "value": "87%"}
{"Compound": "CC(C)(C)c1cc(C=C(C#N)C#N)cc(Br)c1O", "assay": "enzyme activity, inhibitor", "setting": "0.5 µM", "measurement": "remaining activity", "value": "85.8%"}
{"Compound": "Cn1cncc1[C@@](O)(COc1ccc(C#N)cc1-c1ccc(OC(F)(F)F)cc1)c1ccc(C#N)cc1", "assay": "cell-free assay, competition with immobilised ligand", "setting": "1 µM", "measurement": "remaining binding", "value": "74%"}
